Experimental data of several laboratories.
Target: 5-hydroxytryptamine receptor 3A (HTR3A, Homo sapiens, UniProt P46098)
Concentration: 10 µM
Residues used in one study (P46098 24-478): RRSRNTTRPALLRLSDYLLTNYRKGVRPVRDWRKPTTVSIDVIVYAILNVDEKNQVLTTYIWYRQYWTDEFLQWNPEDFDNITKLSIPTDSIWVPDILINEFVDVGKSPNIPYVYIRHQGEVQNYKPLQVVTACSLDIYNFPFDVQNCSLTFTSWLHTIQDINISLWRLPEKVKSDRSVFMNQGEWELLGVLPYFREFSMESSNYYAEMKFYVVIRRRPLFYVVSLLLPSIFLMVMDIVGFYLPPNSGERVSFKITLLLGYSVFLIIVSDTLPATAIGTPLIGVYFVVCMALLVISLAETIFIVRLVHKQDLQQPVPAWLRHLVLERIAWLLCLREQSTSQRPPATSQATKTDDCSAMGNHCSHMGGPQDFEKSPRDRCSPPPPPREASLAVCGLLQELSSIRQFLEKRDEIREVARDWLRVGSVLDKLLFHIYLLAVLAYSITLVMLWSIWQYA

For `O=C(NC1C2CCN(CC2)C1Cc1cccnc1)c1cc2ccccc2o1` (stereo not shown), the inhibition was 25% (ligand displacement, radioligand).
With `CC[C@H](CC(=O)O)n1c(=O)c2ncccc2n(Cc2cn(C)c3cc(C)cc(C)c23)c1=O` the inhibition was 0.31% (cell-free assay).
With `CCN(CC)c1ccc(C2Nc3ccc(C(=O)c4ccccc4)cc3NC3=C2C(=O)CC(C)(C)C3)cc1` (stereo not shown) the inhibition was -5% (ligand displacement, radioligand).
For `O=C(c1ccc(Cl)cc1)N(Cc1ccccc1)C1CCCCC1`, the inhibition was 1.9% (ligand displacement, radioligand).
`O=C1N=C(N2CCCCN2)S/C1=C\c1ccc(F)cc1O` gave an inhibition of 17% (ligand displacement, radioligand).
The inhibition of `N#Cc1cc(Cn2c(N3CCCC3)nc3ccccc32)ccc1F` is reported as -12.4% (cell-free assay).
For `COc1cc(N[C@@H]2CCCC[C@]2(O)C(F)(F)F)ccc1F`, the inhibition was 11.6% (cell-free assay).
`COc1cc(NC(C)=O)c(Cl)cc1C(=O)Nc1nccs1` has an inhibition of 15.9% (ligand displacement, radioligand).
`CCCNc1nc2ccccc2n1Cc1ccc(Cl)cc1` gave an inhibition of -1.96% (cell-free assay).
For `COc1cc2c3c(c1OC)-c1cc4c(cc1CC3N(CC1CC1)CC2c1ccccc1)OCO4` (stereo not shown), the inhibition was -13.3% (ligand displacement, radioligand).
